Results pooled from the literature.
Compare with care: the assays were run in different laboratories.
BRAF V600E: Serine/threonine-protein kinase B-raf (BRAF, Homo sapiens, UniProt P15056, V600E)
BRAF: Serine/threonine-protein kinase B-raf (BRAF, Homo sapiens, UniProt P15056)

Cc1cc(O)c(-c2ccc([C@@H](C)CN(C)C)cc2)c2c1[nH]c(=O)c1sccc12
inhibition (BRAF V600E; cell-free assay, inhibitor; 0.1 µM, lysate): -5.15%

Cc1cc2c(C(N)=O)c(N)n(-c3c(C)ccc(O)c3C)c2nc1C
remaining binding (BRAF V600E; binding, competition with immobilised ligand; 1 µM): 0.75%

COc1ccc2[nH]c3c4[nH]c5ccc(OC)cc5c4c4c(c3c2c1)C(=O)NC4=O
remaining binding (BRAF V600E; binding; 1 µM): 89%

CCCCC(=O)Nc1ccc(-c2ccc3ncn(CCC)c(=O)c3c2)cn1
remaining binding (BRAF V600E; binding, competition with immobilised ligand; 0.5 µM): 95%

C=CC(=O)N1CCC([C@@H]2CCNc3c(C(N)=O)c(-c4ccc(Oc5ccccc5)cc4)nn32)CC1
inhibition (BRAF; enzyme activity, inhibitor; 1 µM): 0%

CN1CCN(C(=O)c2ccc(NC(=O)Nc3ccc(N(C)c4ccnc(Nc5ccc(CS(C)(=O)=O)cc5)n4)cc3)cc2)CC1
remaining binding (BRAF; binding, competition with immobilised ligand; 1 µM): 89%

CO[C@@H]1[C@H](N(C)C(=O)c2ccccc2)C[C@H]2O[C@]1(C)n1c3ccccc3c3c4c(c5c6ccccc6n2c5c31)C(=O)NC4
inhibition (BRAF V600E; enzyme activity, inhibitor; 1 µM): 0%

COc1ccc2oc(-c3ccc4nc(N)oc4c3)c/c(=N\c3ccccc3NC(=O)CCN)c2c1
remaining signal (BRAF V600E; cell-free assay; 1 µM): 100%

C[C@H]1CC[C@H](n2c3cnccc3c3cnc(Nc4ccc5c(n4)CCN(C(=O)CO)C5)nc32)CC1
remaining binding (BRAF; cell-free assay, competition with immobilised ligand; 1 µM): 74%

C=CC(=O)N1CCC[C@@H](n2nc(-c3ccc(Oc4ccccc4)cc3)c3c(N)ncnc32)C1
inhibition (BRAF V600E; enzyme activity, inhibitor; 1 µM): 61%

Cc1ccc(NC(=O)c2ccnc(C(F)(F)F)c2)cc1-c1cc(OCCO)nc(N2CCOCC2)c1
remaining binding (BRAF V600E; binding; 1 µM): 0.35%

N#Cc1ccc(NC(=O)Nc2ccccc2)cc1
remaining binding (BRAF V600E; cell-free assay, competition with immobilised ligand; 25 µM): 100%

CC#CC(=O)N1CCC[C@H]1c1nc(-c2ccc(C(=O)Nc3ccccn3)cc2)c2c(N)nccn12
inhibition (BRAF; enzyme activity, inhibitor; 1 µM): 43%

C1=C/COCc2cc(ccc2OCCN2CCCC2)Nc2nccc(n2)-c2cccc(c2)COC/1
remaining binding (BRAF V600E; binding; 0.1 µM): 85%
